In ChEMBL document CHEMBL1157103, “Structure and anti-TB activity of trachylobanes from the liverwort Jungermannia exsertifolia ssp. cordifolia” (2010):
≈ marks a conversion by molar mass, not a printed value.

test system: Mycobacterium tuberculosis; assay: Antituberculosis activity against Mycobacterium tuberculosis H37Rv ATCC 27294 after 7 to 10 days by microplate alamar blue assay; format: functional
Outline: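 Microdilution in 96-well format. Test materials were incubated with virulent M. tuberculosis H37Rv for 7–10 days at 0.1 to 128 μg/mL. Growth was read fluorometrically with Alamar Blue. MIC90 and percent inhibition were calculated against a 1:10 dilution of the inoculum. Rifampin served as the positive control and DMSO as the negative control.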

Row | Compound | MIC90
1 | CC(=O)O[C@@H]1CC[C@@]2(C)[C@@H]3C[C@@H]4[C@H]5C[C@@]3(CC[C@@H]2[C@@]1(C)C=O)C[C@@]45C | > 371 µM
2 | CC(=O)OC[C@]1(C)[C@H]2CC[C@@]34C[C@@H]5[C@@H](C[C@H]3[C@]2(C)CC[C@H]1O)[C@]5(C)C4 | > 370 µM
3 | CC1(C)[C@H](O)CC[C@]2(C)[C@@H]1CC[C@@]13C[C@@H]4[C@@H](C[C@H]12)[C@]4(C(=O)O)C3 | > 402 µM
4 | CC(=O)OC[C@@]1(C(=O)O)[C@H](OC(C)=O)CC[C@@]2(C)[C@@H]3C[C@@H]4[C@H]5C[C@@]3(CC[C@@H]21)C[C@@]45C | > 306 µM
5 | CC(=O)O[C@@H]1CC[C@]2(C)[C@H](CC[C@@]34C[C@@H]5[C@@H](C[C@H]32)[C@]5(C)C4)[C@@]1(C)CO | > 370 µM
6 | CC(=O)O[C@@H]1CC[C@]2(C)[C@H](CC[C@@]34C[C@@H]5[C@@H](C[C@H]32)[C@]5(C)C4)C1(C)C | 337 µM (≈ 111 µg/mL)
7 | CC1(C)CCC[C@]2(C)[C@@H]1CC[C@@]13C[C@@H]4[C@@H](C[C@H]12)[C@]4(C=O)C3 | 85 µM (≈ 24.3 µg/mL)
8 | CC1(C)CCC[C@]2(C)[C@@H]1CC[C@@]13C[C@@H]4[C@@H](C[C@H]12)[C@]4(CO)C3 | 446 µM (≈ 129 µg/mL)
9 | CC(=O)O[C@@H]1CC[C@@]2(C)[C@@H]3C[C@@H]4[C@H]5C[C@@]3(CC[C@@H]2[C@]1(C)C=O)C[C@@]45C | > 371 µM
10 | CC(=O)O[C@@H]1CC[C@]2(C)[C@H](CC[C@@]34C[C@@H]5[C@@H](C[C@H]32)[C@]5(C)C4)[C@]1(C)CO | 171 µM (≈ 59.3 µg/mL)
11 | CC1(C)[C@H](O)CC[C@]2(C)[C@@H]1CC[C@@]13C[C@@H]4[C@@H](C[C@H]12)[C@]4(C)C3 | 212 µM (≈ 61.2 µg/mL)
12 | CC1(C)C(=O)CC[C@@]2(C)[C@@H]3C[C@@H]4[C@@H]5C[C@@]3(CC[C@@H]12)C[C@@]45C | 173 µM (≈ 49.6 µg/mL)
13 | CO[C@H]1/C=C/O[C@@]2(C)Oc3c(C)c(O)c4c(O)c(c(/C=N/N5CCN(C)CC5)c(O)c4c3C2=O)NC(=O)/C(C)=C\C=C\[C@H](C)[C@H](O)[C@@H](C)[C@@H](O)[C@@H](C)[C@H](OC(C)=O)[C@@H]1C [RIFAMPIN] | < 0.15 µM
